From ChEMBL document CHEMBL1145619, “Conformation-activity relationship on novel 4-pyridylmethylthio derivatives with antiangiogenic activity” (Bioorg Med Chem Lett, 2008)
pIC50: −log10 of the molar value.

Assays:
HUVEC = experiment: Antiproliferative activity against VEGF-induced HUVEC cells; format: functional, cell-based; settings: Homo sapiens
[1] = target: T1, Vascular endothelial growth factor receptor 2 (Homo sapiens, UniProt P35968); experiment: Inhibition of KDR at 10 uM by ELISA
Procedure, shortened: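 KDR kinase activity measured with a commercial kinase assay development kit by ELISA. The read-out is the phosphorylation level of a biotinylated peptide containing Tyr in its sequence. The table gives IC50 values, and gives percent inhibition at 10 µM where the IC50 exceeded the range.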

[2] = target: T1, Vascular endothelial growth factor receptor 2; experiment: Inhibition of KDR by ELISA
Procedure, shortened: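 KDR kinase activity measured with a commercial kinase assay development kit by ELISA. The read-out is the phosphorylation level of a biotinylated peptide containing Tyr in its sequence.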

T1 sequence (P35968 whole entry): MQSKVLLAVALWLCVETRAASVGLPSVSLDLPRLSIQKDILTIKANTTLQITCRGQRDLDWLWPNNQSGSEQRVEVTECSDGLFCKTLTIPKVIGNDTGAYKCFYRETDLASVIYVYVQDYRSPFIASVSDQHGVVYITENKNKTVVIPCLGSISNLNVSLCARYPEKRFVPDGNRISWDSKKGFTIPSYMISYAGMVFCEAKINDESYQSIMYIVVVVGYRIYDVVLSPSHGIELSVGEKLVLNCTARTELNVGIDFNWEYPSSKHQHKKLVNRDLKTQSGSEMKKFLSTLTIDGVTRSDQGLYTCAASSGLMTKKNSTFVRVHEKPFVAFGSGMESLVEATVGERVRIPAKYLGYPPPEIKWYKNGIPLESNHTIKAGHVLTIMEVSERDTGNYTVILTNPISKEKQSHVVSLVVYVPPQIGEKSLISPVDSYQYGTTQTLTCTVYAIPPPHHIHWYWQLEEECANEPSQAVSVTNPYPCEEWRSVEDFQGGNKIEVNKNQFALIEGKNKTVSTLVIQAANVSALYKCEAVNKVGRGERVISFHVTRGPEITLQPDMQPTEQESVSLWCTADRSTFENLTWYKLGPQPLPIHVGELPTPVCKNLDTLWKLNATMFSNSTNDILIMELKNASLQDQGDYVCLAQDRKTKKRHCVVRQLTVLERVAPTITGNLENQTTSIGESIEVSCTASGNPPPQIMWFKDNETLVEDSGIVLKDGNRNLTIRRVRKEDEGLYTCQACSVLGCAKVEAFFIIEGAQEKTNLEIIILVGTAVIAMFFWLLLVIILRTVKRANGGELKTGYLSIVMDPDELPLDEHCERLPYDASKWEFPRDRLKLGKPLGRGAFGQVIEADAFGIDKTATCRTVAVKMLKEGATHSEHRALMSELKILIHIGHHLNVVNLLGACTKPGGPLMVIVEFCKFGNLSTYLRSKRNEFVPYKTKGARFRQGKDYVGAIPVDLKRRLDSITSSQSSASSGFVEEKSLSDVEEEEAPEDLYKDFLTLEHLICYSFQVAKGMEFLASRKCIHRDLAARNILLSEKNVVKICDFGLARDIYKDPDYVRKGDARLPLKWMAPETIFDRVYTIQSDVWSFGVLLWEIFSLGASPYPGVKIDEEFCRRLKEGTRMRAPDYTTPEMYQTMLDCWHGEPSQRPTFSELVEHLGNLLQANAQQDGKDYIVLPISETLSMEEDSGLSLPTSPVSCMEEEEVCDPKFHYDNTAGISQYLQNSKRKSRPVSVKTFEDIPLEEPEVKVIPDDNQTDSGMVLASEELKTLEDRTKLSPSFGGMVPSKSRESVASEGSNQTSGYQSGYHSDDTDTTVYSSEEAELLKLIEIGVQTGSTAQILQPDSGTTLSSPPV

Row | inhibition [1] [%] | pIC50 [2] | Compound | pIC50 (HUVEC)
1 | 54 | < 6.00 | O=C(Nc1ccc(Cl)cc1)c1ccccc1OCc1ccncc1 | < 5.70
2 | 0 | < 6.00 | S=C(Nc1ccc(Cl)cc1)c1ccccc1OCc1ccncc1 | –
3 | – | 7.59 | O=C(Nc1ccc(Cl)cc1)c1cccnc1SCc1ccncc1 | –

Further lines, the compound ahead of its results:

Row | Compound | inhibition [1] [%] | pIC50 [2] | pIC50 (HUVEC)
4 | Clc1ccc(Nc2nnc(Cc3ccncc3)c3ccccc23)cc1 | – | – | 8.22
5 | O=C(Nc1ccc(Cl)cc1)c1ccccc1SCc1ccncc1 | – | 7.34 | –
